An excerpt weighted towards active compounds, which were near 1.4% of everything screened.
Thrombin inh: human alpha-thrombin inhibitors, primary screen, counter-screen for coagulation protease inhibitor project, biochemical, 1536-well, fluorogenic AMC substrate. Prothrombin (Homo sapiens), P00734. Boc-VPR-AMC fluorogenic substrate cleavage. inhibition, % at 5 µM. hit rate 0.26% among 220,000;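 active = inhibition at or above 40%; inactive = inhibition below 40%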;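 note: 0% = enzyme with no compound and 100% = wells without enzyme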
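System – human alpha-thrombin · Medium – pH 7.5 Tris (50 mM) with NaCl 150 mM, Tween 20 0.05% · Compound – single-point dosing at 5 µM, 0.2% DMSO · Incubation – enzyme reaction carried out at room temperature · Technique – fluorescence of released AMC, ex 355 nm, em 460 nm · Read-out basis – % inhibition of thrombin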
hK5 inh: human KLK5 protease inhibitors, primary screen, biochemical, 1536-well; AID 873, 2007; inhibition, % at 5 µM; recombinant hK5, fluorogenic AMC substrate cleavage; Kallikrein-5 (Homo sapiens), Q9Y337; hit rate 0.59% among 210,000;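 active = inhibition of 40% or more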;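 note: 0% = enzyme controls without compound and 100% = no-enzyme blanks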
Furin inh: human furin inhibitors, primary screen, biochemical, fluorescence intensity; P09958; purified furin, fluorogenic substrate cleavage; inhibition, % at 20 µM or 30 µM; hit rate 0.061% among 220,000; AID 463115, 2010; in the data active = inhibition above about 25%
FXIIa inh: human FXIIa protease inhibitors, primary screen, biochemical, 1536-well. Coagulation factor XII (Homo sapiens), P00748. purified FXIIa, Boc-QGR-AMC fluorogenic substrate, 2 h. inhibition, % at 5 µM. hit rate 0.3% among 220,000. AID 800, 2007; in the data active = inhibition above about 40%;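 note: 0% = enzyme with no compound and 100% = blank without enzyme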
Calpain2 inh: inhibitors of pig calpain II, primary screen, biochemical, fluorogenic peptide substrate, 1536-well | hit rate 0.37% among 220,000 | inhibition, % at 16 µM | purified calpain II, 30 min | AID 1236, 2008;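 active = inhibition above about 50%, limit read from the data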
FXIa inh 1536: human FXIa protease inhibitors, primary screen, biochemical, 1536-well; hit rate 0.14% among 220,000; inhibition, % at 5 µM; purified FXIa, Boc-Glu-Ala-Arg-AMC fluorogenic substrate; AID 798, 2007;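 active = inhibition of at least 40%; inactive = inhibition below 40%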;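 note: fluorescence of freed AMC excited at 355 nm; 0% = enzyme without compound and 100% = no enzyme blank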
Target sequence (P03951 19-387 limits assumed): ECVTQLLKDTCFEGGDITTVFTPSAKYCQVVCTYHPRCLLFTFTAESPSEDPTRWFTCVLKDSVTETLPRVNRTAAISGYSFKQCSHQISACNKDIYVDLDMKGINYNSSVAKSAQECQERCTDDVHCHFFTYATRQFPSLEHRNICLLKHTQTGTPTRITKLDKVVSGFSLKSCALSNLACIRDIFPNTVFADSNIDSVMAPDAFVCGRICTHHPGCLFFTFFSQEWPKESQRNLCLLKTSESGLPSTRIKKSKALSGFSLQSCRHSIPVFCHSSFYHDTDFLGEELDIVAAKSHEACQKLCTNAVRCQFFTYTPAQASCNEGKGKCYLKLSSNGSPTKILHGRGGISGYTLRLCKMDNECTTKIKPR
Target sequence (P03951 388-625 limits assumed): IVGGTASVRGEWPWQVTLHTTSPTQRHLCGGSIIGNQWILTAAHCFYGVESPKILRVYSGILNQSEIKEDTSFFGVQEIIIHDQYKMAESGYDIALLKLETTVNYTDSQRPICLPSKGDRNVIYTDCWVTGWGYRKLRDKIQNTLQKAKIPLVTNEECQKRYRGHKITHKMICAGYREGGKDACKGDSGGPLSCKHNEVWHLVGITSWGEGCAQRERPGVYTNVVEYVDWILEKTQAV
Active calls of the source: *; x = no result shown.

SMILES	Thrombin inh	hK5 inh	Furin inh	FXIIa inh	Calpain2 inh	FXIa inh 1536
O=C(CS(=O)(=O)c1ccc2ccccc2c1)Nc1ccccc1Cl	16	58*	-12	20	21	11
Cc1nn(C)c(C)c1CN(C)C(=O)CCCC(=O)O	2	1	25*	34	-11	21
Cc1nn(C2CCCCC2)c(N)c1-c1ccccc1	4	3	-30	1	-5	6
O=C(Nc1cccc(Cl)c1N1CCCC1)c1cc2ccccc2o1	3	1	-16	28	11	21
COc1cc(NC(=O)c2ccccc2)c(OC)cc1Cl	-5	-9	27*	6	1	1
COc1ccc(C(OC(=O)c2ccco2)C(=O)NC2CCCCC2)cc1OC (stereo unspecified)	36	83*	1	15	17	8
COc1ccc(C2=NN(C(=O)CCCC(=O)O)C(c3cn(-c4ccccc4)nc3-c3ccccc3)C2)cc1 (stereo unspecified)	19	17	0	40*	5	24
Cc1ccc(-c2nnc3n2N=C(c2ccc(Br)cc2)CS3)cc1	-6	-8	-33	53*	0	40
COc1cc(C(=O)O/N=C2/C=C(C)C(=O)C=C2C)cc(OC)c1OC	-2	-6	-25	60*	0	0
CC(C)(C)C(=O)CSc1ncnc2c1cnn2-c1ccccc1	-5	24	-3	19	20	43*
COc1ccc(C(=O)N2CCSC2=S)cc1OC	5	28	-22	15	6	6
COc1ccccc1C(=O)NC(C)C(c1cccs1)N1CCOCC1 (stereo unspecified)	11	-21	31*	-2	34	-4
Cc1ccc(/C=N/N2CCN(c3ccncc3S(=O)(=O)N3CCCCC3)CC2)cc1	-3	2	-17	4	21	4
CC(C)(C)NC(=O)NC(=O)CN1CCN(c2ccccc2)CC1	0	1	-14	4	13	2
C/C(=N\NC(=S)NCc1ccccc1)c1ccc(C#N)cc1	17	54*	-10	32	22	24
CCOc1ccc(-c2nn(-c3ccccc3)cc2/C=C2\SC(=S)N(Cc3ccco3)C2=O)cc1	-12	-4	-1	10	-50	0
O=S(=O)(Nc1cnc2ccccc2c1)N1CCCCCC1	-5	-31	-7	12	-9	3
O=C(CCCCn1c(=O)c2ccccc2n(CC(=O)Nc2ccc(F)cc2)c1=O)NCc1ccco1	-9	3	-27	1	64*	4
CCOC(=O)NC(=O)CSc1nnnn1-c1ccccc1	3	-4	38*	8	-6	17
O=C(NN=C1CCCCCC1)c1cn(-c2ccccc2)nc1-c1ccccc1	100*	28	-23	16	31	14
O=C(Nc1ccc(Nc2ccccc2)cc1)c1ccc(Br)o1	-18	-2	-11	0	23	4
Cn1c(N2CCCC2)nc2c1c(=O)n(Cc1ccc(F)cc1)c(=O)n2C	-3	-8	-24	6	-3	-4
CC(NC(=O)CN1C(=O)COc2ccccc21)c1ccccc1 (stereo unspecified)	-9	-16	-18	18	-20	-3
Cn1c2c(c(=O)n(C)c1=O)C(CC(=O)Nc1ccccc1F)C(=O)N2 (stereo unspecified)	-7	0	-8	1	8	-2
Cn1c(N/N=C/c2cccs2)cc(=O)n(C)c1=O	65*	-10	4	-4	-41	0
SMILES	Thrombin inh	hK5 inh	Furin inh	FXIIa inh	Calpain2 inh	FXIa inh 1536
COc1ccc(OC)c(NC(=O)C2CCCN(S(=O)(=O)c3cccc4cccnc34)C2)c1 (stereo unspecified)	23	57*	-36	14	-10	15
O=C(Nc1ccc(Cl)cc1)Nc1nc(-c2ccccc2O)cs1	19	35	-8	29	10	53*
CCn1cc(S(=O)(=O)CC(=O)Nc2ccc(OC)cc2)c2ccccc21	30	41*	-23	31	13	18
CCCc1nc2ccc(NC(=O)c3ccco3)cc2c(=O)n1Cc1ccc(Cl)cc1	-1	-2	-18	5	4	3
CN(C)c1ncc(S(=O)(=O)c2ccc(Cl)cc2)c(-c2ccccc2)n1	-4	3	-1	-6	56*	3
COc1ccc(/C=N/n2cnc3c([nH]c4ccc(F)cc43)c2=O)cc1CN1CCCC1	1	15	3	22	12	-7
Cc1nn(CCC(=O)O)c(C)c1C	1	5	-16	13	4	5
Cn1c(N)c(C(=O)COC(=O)CC2CC3CCC2C3)c(=O)n(C)c1=O (stereo unspecified)	-9	-7	-13	-5	92*	-5
Cc1cc(Nc2ccccc2)n(-c2ccccc2)n1	2	-16	-9	5	-34	-7
O=C(NCC(c1cccnc1)N1CCN(c2ccc(F)cc2)CC1)OCc1ccccc1 (stereo unspecified)	21	46*	-1	14	6	10
COCCCn1c(=O)/c(=C\c2ccccc2OC(C)C)s/c1=C(/C#N)C(=O)Nc1ccc(C(=O)O)cc1	8	38	10	49*	46	28
COc1ccc(-c2ccc(-c3noc(-c4cccc(OC)c4)n3)c(OC)n2)cc1	-1	60*	-50	-10	x	-6
O=C(CCCCCCN1C(=O)c2ccccc2C1=O)N1CCC(c2ccccc2)C1 (stereo unspecified)	-6	-13	-10	9	53*	-1
Cc1cc(C)c2c(CN3CCN(Cc4ccc5c(c4)OCO5)CC3)cc(=O)oc2c1C	1	4	-16	-9	18	-3
O=C(CN(c1ccccn1)S(=O)(=O)c1ccccc1)N/N=C/c1cccc([N+](=O)[O-])c1	-10	1	-8	2	12	2
C=C(C)c1cccc(C(C)(C)NC(=O)NCc2ccncc2)c1	-6	x	-16	6	-2	-4
O=C1NCC(COCc2ccco2)O1 (stereo unspecified)	103*	32	-29	17	5	8
O=C1CN(C(=O)COc2cccc(F)c2)c2ccccc2N1	6	-4	-16	2	-10	5
CC(=O)N(C)c1ccc(NC(=S)Nc2ccccc2)cc1	3	5	-14	13	-6	2
CC(=O)OCC1=C(C(=O)O)N2C(=O)C(NC(=O)C(C)Cn3cc(Cl)cn3)C2SC1 (stereo unspecified)	-11	-4	-19	10	-5	-3
COC(=O)c1ccc(COC(=O)CNS(=O)(=O)c2ccccc2)cc1	55*	23	-12	26	23	31
CCc1cccc(CC)c1NC(=O)c1ccccc1	-2	1	-18	11	-12	-1
CCCN1CCC(N2CCCC(C(=O)O)C2)CC1 (stereo unspecified)	45*	27	-2	27	18	33
CCOn1c(=O)c(-c2ccc(OC)c(OC)c2)[n+]([O-])c2ccccc21	4	0	-13	9	-13	1
CCCOc1ccc(C(=O)CCN2CCN(C(=O)OCC)CC2)cc1	-4	-23	-20	-2	2	-10

Compound activity (PubChem BioAssay)
